Screening results (PubChem)
SENP1 FRET inh – human SENP1 catalytic domain inhibitors, primary screen, biochemical, FRET, uHTS; Sentrin-specific protease 1 (Homo sapiens), Q9P0U3; recombinant SENP1 catalytic domain, CyPet-SUMO1-YPet FRET cleavage; inhibition, % at 10 µM; hit rate 0.21% among 360,000; AID 624204, 2012;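 active = inhibition at least 30% at 10 µM, raw YFP signal under a set limit, fluorescence ratio 0.5 to 1.5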;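 note: 0% = enzyme with DMSO and 100% = no enzyme wells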
Target sequence (Q9P0U3 419-644 limits assumed): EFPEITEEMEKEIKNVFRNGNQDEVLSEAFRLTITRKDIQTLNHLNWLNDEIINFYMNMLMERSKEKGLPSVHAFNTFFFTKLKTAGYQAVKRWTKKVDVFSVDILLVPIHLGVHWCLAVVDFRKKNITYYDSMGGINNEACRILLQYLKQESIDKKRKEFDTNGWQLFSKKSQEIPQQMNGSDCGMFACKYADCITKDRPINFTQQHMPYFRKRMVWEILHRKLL
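material = recombinant human SENP1 catalytic domain, His6-tagged | quantity = 20 pM enzyme | reagent = 25 nM SUMO1 FRET substrate | compound dosing = 10 µM single point, 0.5% DMSO | timing = 50 min enzyme reaction, room temperature, light-protected | detection = FRET, CFP and YFP emission | control set = no-enzyme low, enzyme-DMSO high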
NadD block – inhibitors of S. aureus NadD, primary screen, biochemical, colorimetric, uHTS; Nicotinate-nucleotide adenylyltransferase NadD (Staphylococcus aureus N315); hit rate 0.78% among 360,000; AID 602399, 2012; inhibition, % at 20 µM; purified NadD enzyme, colorimetric absorbance read-out; in the data active = inhibition above about 26%
GRK2 aptamer HTS – compounds blocking aptamer binding on GRK2 – biochemical, human GRK2, bead flow cytometry, HTS, primary screen. Beta-adrenergic receptor kinase 1 (Homo sapiens), P25098. FAM-aptamer displacement from GRK2. inhibition of aptamer binding, % at 10 µM. hit rate 0.59% among 330,000. AID 488847, 2010;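 active = inhibition of aptamer binding above 40%, roughly 3 SD of noise, on plates passing a quality check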;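 note: median bead fluorescence of bound FAM aptamer so fluorescent compounds give negative values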
ABHD5 PLIN5 PPI – ABHD5-PLIN5 interaction inhibitors, primary screen, cell lysate, split luciferase complementation, luminescence. Perilipin-5 (Homo sapiens) + 1-acylglycerol-3-phosphate O-acyltransferase ABHD5 (Homo …. AID 602281, 2012. inhibition, % at 4 µM. Split G. princeps luciferase complementation, 4 h. hit rate 0.78% among 360,000;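 active = inhibition above the mean inhibition across every tested compound plus 3 SD, cut at about 22% in these data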;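 note: 0% = DMSO only wells and the 100% control is not disclosed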
B2AR ag – beta2AR agonists driving receptor internalization, primary screen, cell-based, FAP fluorogen, flow cytometry; Beta-2 adrenergic receptor (Homo sapiens), P07550; Am2.2-beta2AR cells; response, % (concentration not given with the values); hit rate 0.43% among 340,000;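 active = response above a set limit, near 3 SD of response in nonfluorescent compounds, cut at about 42% in these data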
NadD conf – inhibitors of S. aureus NadD, confirmation, biochemical, colorimetric, single concentration; hit rate 13% among 2,000; shares compounds with NadD block; purified S. aureus NadD, colorimetric enzyme assay; inhibition, % at 20 µM; in the data active = inhibition mostly above about 42%, no sharp cut-off; inactive = mostly below about 42%
The depositor's hits bear a star; · = not tested or not shown. Hits are enriched below; roughly 2.5% of the tested compounds scored in any of these assays.

SMILES	SENP1 FRET inh	NadD block	GRK2 aptamer HTS	ABHD5 PLIN5 PPI	B2AR ag	NadD conf
COc1ccc(/C=N/NC(=O)c2nn(-c3ccc(Cl)cc3)c(=O)c3c(N)scc23)cc1	2	55*	3	-26	0	43
Cc1cccc(N(CC(=O)NC2CCCC2)C(=O)c2cc3cc4cccc(C)c4nc3s2)c1C	3	40*	2	-4	10	10
N=c1c(C(=O)NCc2ccccc2)cc2c(=O)n3ccccc3nc2n1Cc1ccco1	-21	31*	0	26*	12	10
Cc1cccc(C)c1Nc1nnc(SC/C(O)=C(\C#N)c2nc3ccccc3[nH]2)s1	-39	32*	0	5	-1	69*
CC(C)(C)OC(=O)NCc1ccc(NC(=O)c2nc[nH]c2C(=O)N[C@@H](Cc2ccccc2)C(=O)OC(C)(C)C)cc1	3	30*	1	-10	17	-2
Cc1cccc(NC(=O)c2cc(NC(=O)C3CCCCC3C(=O)O)ccc2N2CCOCC2)c1 (stereo not drawn)	0	-4	10	0	10	·
CN(C)S(=O)(=O)c1cc(NC(=O)CNCCN2CCOCC2)ccc1Cl	1	-9	0	5	-7	·
CCCN(C(=O)COC(=O)C12CCC(=O)N1c1ccccc1S2)c1c(N)n(Cc2ccccc2)c(=O)[nH]c1=O (stereo not drawn)	-1	3	3	-4	-2	·
COCCn1c(C)cc(C2=NNC(=Nc3ccc(Cl)cc3Cl)SC2)c1C	-3	36*	1	-5	-14	3
COC(=O)NNC(=O)COc1ccc(Br)c(C)c1	2	-3	1	0	6	·
O=C(N/N=C/c1ccc(Br)cc1)c1cc[n+](Cc2ccccc2)cc1	0	-2	0	2	-1	·
Cc1ccc2sc(NNC(=O)c3cc(=O)c4ccccc4o3)nc2c1C	26	64*	2	-18	12	70*
CC(=O)c1ccc(NC(=O)COC(=O)c2c3c(nc4ccccc24)/C(=C\c2cccs2)CCC3)cc1	-50	27*	0	9	7	11
O=C1Cc2c(-c3ccccc3)cc(-c3cccc(Cl)c3)nc2-c2ccccc2N1	0	37*	·	-1	20	2
Cc1nc(N2CCN(S(=O)(=O)c3ccccc3)CC2)c2cc(-c3ccccc3)sc2n1	1	41*	0	-1	-3	4
COC(=O)c1ccc(N2C(c3ccsc3)=Cc3cc4c(cc3C2CC(=O)c2ccco2)OCO4)cc1 (stereo not drawn)	-6	31*	·	-2	·	16
CC1CCN(C(=O)Nc2ccc3nsnc3c2)CC1	22	0	3	-7	-5	·
CCOc1ccc(C(=O)NNC(=O)CN2C(=O)C3CC=CCC3C2=O)cc1OC (stereo not drawn)	2	1	0	-4	-4	·
Cc1ccc(S(=O)(=O)N2[C@@H](c3cccc(Cl)c3)C(C(=O)O)=CC[C@H]2c2ccc(C(C)C)cc2)cc1	0	17	0	-12	-4	·
CCN(CC)CC(=O)N1c2ccccc2Oc2c(c(=O)n(C)c(=O)n2C)C1c1cccc([N+](=O)[O-])c1 (stereo not drawn)	0	-4	0	-3	-1	·
COc1cc(C)c(NC(=S)Nc2ccc(Cl)c(Cl)c2)cc1OC	1	3	23	3	14	·
COc1cc(C(=O)NCC(=O)OCc2ccc(F)cc2)cc(OC)c1OC	0	1	0	8	1	·
O=C(Oc1ccc(C(=S)N2CCOCC2)cc1)c1cccc(Cl)c1	1	-11	3	-2	-7	·
Cc1ccc(-c2csc(Cc3nc(-c4ccc5c(c4)CCC(=O)N5)cs3)n2)cc1	11	33*	0	-6	16	19
CC(C)CCn1c(=O)c2ccccc2n2c(=S)[nH]nc12	0	0	0	-6	-22	·
